Screens deposited in PubChem by Broad Institute.
PvdQ acylase: P. aeruginosa PvdQ acylase inhibition; purified PvdQ acylase, fluorescence plate reader; 340,000 tested, 0.063% active; AID 488965; inhibition, % at 10 µM; in the data active = inhibition above about 30%, passing the limit was not always enough
rRNA inh HTS: inhibits bacterial ribosomal RNA function over humanized ribosomes. E. coli WT GFP vs humanized-ribosome RFP mutants, fluorescence, 24 h; active compounds read low; DMSO median 0, no signal -100. GFP signal change (wild-type ribosome), % (no concentration beside the values). 350,000 tested, 1.6% active;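 active = significant combined selectivity score with lowered wild-type GFP, culture density cut under 30%, mutant RFP and density less affected; inactive = any of these conditions unmet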
ERp5 block: blocks human ERp5 reductase activity on insulin | Q15084 | ERp5 insulin aggregation, absorbance 650 nm, 90 min | inhibition, % at 9.99 µM | 350,000 tested, 0.05% active | AID 651711;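 active = mean replicate inhibition above about 25%, with every replicate also reaching it, limit read from the data, passing the limit was not always enough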
PDI inh: inhibitors of human protein disulfide isomerase; 350,000 tested, 0.052% active; inhibition, % at 10 µM; PDI insulin aggregation turbidity, A650, 90 min;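 active = mean inhibition across replicates of 30% or more, whatever share of single replicates reach that level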
Target sequence (P07237 whole entry, looked up): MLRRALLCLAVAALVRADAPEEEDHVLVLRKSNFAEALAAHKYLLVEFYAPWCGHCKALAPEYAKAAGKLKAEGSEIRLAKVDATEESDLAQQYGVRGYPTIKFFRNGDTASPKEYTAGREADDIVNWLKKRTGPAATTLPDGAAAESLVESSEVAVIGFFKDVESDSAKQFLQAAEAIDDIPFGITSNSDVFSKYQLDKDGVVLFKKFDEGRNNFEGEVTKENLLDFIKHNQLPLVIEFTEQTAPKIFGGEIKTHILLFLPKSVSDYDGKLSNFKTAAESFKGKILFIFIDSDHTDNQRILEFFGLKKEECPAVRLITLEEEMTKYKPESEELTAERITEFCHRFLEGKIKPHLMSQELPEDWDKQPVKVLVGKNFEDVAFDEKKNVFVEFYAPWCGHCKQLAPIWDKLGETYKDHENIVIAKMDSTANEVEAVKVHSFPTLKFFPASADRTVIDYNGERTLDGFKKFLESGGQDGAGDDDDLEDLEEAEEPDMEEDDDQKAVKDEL
HIV Env fusion: inhibitors of HIV Env-mediated cell fusion; inhibition, % at 12.3 µM; AID 651610; 360,000 tested, 1.1% active; HeLa-JRFL Env/CEM21 cell fusion, luciferase;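 active = mean replicate inhibition score of at least 50 and every replicate individually at or above 50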
FN deposition inh: fibronectin deposition inhibition. 350,000 tested, 0.086% active. inhibition, % at 12.6 µM. AH1F fibroblasts, Alexa488-fibronectin deposition fluorescence, overnight. AID 743247;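 active = mean inhibition across replicates of 30% or more, regardless of how many single replicates reach that level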
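material = AH1F fibroblast monolayer depositing Alexa488-labelled fibronectin into matrix | amount = 10000 AH1F cells/well | buffer or medium = DMEM plus 2% serum, read in PBS | incubation = 1 h cell adhesion before compound, then overnight fibronectin incubation | detection = fluorescence at 485 nm excitation, 525 nm emission | evaluation = percent inhibition as loss of matrix-bound fibronectin fluorescence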
Numbers stand for hits; – = inactive; ? = inconclusive; · = no result shown; [ ] = another dose, or the depositor's remark. The list is not random: actives were taken first. Their share in the collection is about 2.2%.

SMILES | PvdQ acylase | rRNA inh HTS | ERp5 block | PDI inh | HIV Env fusion | FN deposition inh
C[C@H](CO)N1C[C@H](C)[C@@H](CN(C)S(=O)(=O)c2cn(C)cn2)Oc2c(NC(=O)CCC(F)(F)F)cccc2C1=O | · | – | · | · | · | ·
Cc1nnc(SCC(=O)Nc2nsc(-c3ccccc3)n2)s1 | – | · | · | – | 56.8 | –
CCOC(=O)Cc1csc(NC(=O)Nc2ccc(OC(F)(F)F)cc2)n1 | – | -21 | – | – | – | –
CCOC(=O)[C@@H]1[C@H]2COc3ccccc3[C@@H]2N2C(=O)N(c3cccc(Cl)c3)C(=O)[C@@]12C | – | – | – | – | 55 | –
O=C(NCc1ccc2c(c1)OCO2)c1nc(S(=O)(=O)Cc2ccccc2)ncc1Cl | – | – | – | – | ? | –
O=S(=O)(c1ccccc1Cl)N1CCCC1c1nc(-c2ccc(Cl)cc2)no1 (configuration not stated) | – | · | · | – | 82 | –
Fc1ccc(CN2CCN(c3ncnc4scc(-c5ccc(F)cc5)c34)CC2)cc1 | – | – | – | – | – | –
CCc1cc2c(=O)c(-c3nc4ccccc4n3C)c(C(C)C)oc2c(CN2CCN(C)CC2)c1O | – | · | · | – | 56.6 | ·
Cc1cccc(/C=N/Nc2cc(N3CCOCC3)nc(N3CCOCC3)n2)c1 | – | – | – | – | – | 36
Cc1ccc(NC(=S)Nc2ccc3cn[nH]c3c2)cc1C | – | · | · | – | – | –
C[C@H](CO)N1C[C@H](C)[C@@H](CN(C)Cc2ccc(C(F)(F)F)cc2)OCCCC[C@H](C)Oc2ccc(NC(=O)Nc3ccc4c(c3)OCO4)cc2C1=O | · | – | – | · | 71[16.7 µM] | ·
CN(C)S(=O)(=O)c1cccc(NC(=O)CSc2nc3ccccc3[nH]2)c1 | – | – | – | – | – | –
C=CCc1c(Cl)nc(C)nc1NCc1ccccc1 | – | – | – | – | 59 | –
C[C@@H]1CN([C@@H](C)CO)C(=O)c2cc(NS(=O)(=O)c3cn(C)cn3)ccc2O[C@@H](C)CCCCO[C@H]1CN(C)C(=O)c1ccccc1 | · | – | – | · | – | –
Cc1cc(/C=N/n2cnnc2)c(C)n1-c1ccc(OCc2ccccc2F)cc1 | – | -43.3 | – | – | · | ·
COC(=O)[C@H](Cc1ccccc1)N(Cc1ccccc1)S(=O)(=O)N(Cc1ccccc1)[C@@H](Cc1ccccc1)C(=O)OC | – | – | – | – | 79.8 | –
c1ccc2c(c1)OCC(CNc1ncnc3sccc13)O2 (configuration not stated) | – | · | · | – | 56.9 | –
COC(=O)c1cccc(NC(=O)c2ccc(OC)c(Cl)c2)c1 | – | -30.5 | – | – | – | ·
O=C(Nc1ccc(N2CCOCC2)cc1)C1CC1 | – | · | · | – | – | –
COC(=O)C[C@H]1CC[C@@H](NS(=O)(=O)c2ccccc2F)[C@@H](CO)O1 | · | – | – | · | – | –
O=C(O)C[C@@H]1C[C@H]2c3cc(NC(=O)C4CCOCC4)ccc3O[C@H]2[C@@H](CO)O1 | · | – | – | · | · | –
Cc1ccccc1N1CCN(Cc2ccc(Br)o2)CC1 | – | -27 | – | – | – | –
N#CC1=C(N)Oc2cc3c(cc2C1c1ccc(Cl)cc1)OCO3 (configuration not stated) | – | -23 | – | – | · | ·
COc1cccc(NC(=O)C2(C)CCN2C(C)C)c1OC (configuration not stated) | · | – | – | – | – | –
Cc1cccc(NC(=O)Nc2cc(C)on2)c1 | 38.7 | · | · | – | – | –
COc1ccc(CN(C)C[C@H]2Oc3c(NS(=O)(=O)c4cn(C)cn4)cccc3C(=O)N([C@@H](C)CO)C[C@H]2C)cc1 | · | – | – | · | · | ·
Cc1ccc(OCCC(=O)OCC(=O)c2c(N)n(C)c(=O)n(C)c2=O)cc1 | – | – | – | – | – | –
C[C@@H]1CN([C@@H](C)CO)C(=O)c2cc(C#CC3CC3)cnc2O[C@@H]1CN(C)C(=O)c1ccncc1 | · | – | · | · | – | ·
C=CC(=O)N1C/C(=C/c2ccc(Cl)cc2)C(=O)/C(=C\c2ccc(Cl)cc2)C1 | – | – | – | – | 102.4 | –
